# Source: ChEMBL document CHEMBL1155746, “Isolation of new protein phosphatase inhibitors from two cyanobacteria species, Planktothrix spp” (J Nat Prod, 2001)
# Calls of active or inactive are those of the source. The calls are words filed in the database; no cut-off is given here. *1 amine or outer side, *2 acyl side, *3 side chain or, on linkers, in order; H or OH if unused. Where a SMILES comes first, the peptide text is derived from it. Bridges are numbered along the chain shown (N, C = ends). [ ]: non-standard residue; d: D form. hTyr = N[C@@H](CCc1ccc(O)cc1)C(=O)O; aIle = CC[C@@H](C)[C@H](N)C(=O)O; NMeA = CN[C@@H](C)C(=O)O; CO = O=C([*:1])[*:2]
# What was measured:
# [1] = Inhibition of PTP-S2 expressed in Escherichia coli JM109 at 100 ug/mL
# [2] = organism: Homo sapiens; experiment: Inhibition of human red blood cells PP2A at 100 ug/mL by liquid scintillation counter
# Procedure, shortened: (§1)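 Enzyme at 0.05 unit/50 µL was incubated with 32P-labelled myelin basic protein, which had been phosphorylated using cAMP-dependent kinase catalytic subunit and γ-[32P]ATP. Reactions ran at 30 °C for 10 min in duplicate and were stopped with 20% trichloroacetic acid on ice. Released 32Pi in the supernatant was counted by liquid scintillation. The control received MeOH.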
# [3] = Inhibition of human red blood cell PP2A; procedure, shortened: as §1
# [4] = organism: Oryctolagus cuniculus; experiment: Inhibition of rabbit skeletal muscle PP1 at 100 ug/mL by liquid scintillation counter; procedure, shortened: as §1
# [5] = molecular target: T1, M-phase inducer phosphatase 2 (Homo sapiens) (UniProt P30305); experiment: Inhibition of human dual specificity protein phosphatase Cdc25B expressed in Escherichia coli BL21 (DE3) at 100 ug/mL
# T1 sequence (whole entry): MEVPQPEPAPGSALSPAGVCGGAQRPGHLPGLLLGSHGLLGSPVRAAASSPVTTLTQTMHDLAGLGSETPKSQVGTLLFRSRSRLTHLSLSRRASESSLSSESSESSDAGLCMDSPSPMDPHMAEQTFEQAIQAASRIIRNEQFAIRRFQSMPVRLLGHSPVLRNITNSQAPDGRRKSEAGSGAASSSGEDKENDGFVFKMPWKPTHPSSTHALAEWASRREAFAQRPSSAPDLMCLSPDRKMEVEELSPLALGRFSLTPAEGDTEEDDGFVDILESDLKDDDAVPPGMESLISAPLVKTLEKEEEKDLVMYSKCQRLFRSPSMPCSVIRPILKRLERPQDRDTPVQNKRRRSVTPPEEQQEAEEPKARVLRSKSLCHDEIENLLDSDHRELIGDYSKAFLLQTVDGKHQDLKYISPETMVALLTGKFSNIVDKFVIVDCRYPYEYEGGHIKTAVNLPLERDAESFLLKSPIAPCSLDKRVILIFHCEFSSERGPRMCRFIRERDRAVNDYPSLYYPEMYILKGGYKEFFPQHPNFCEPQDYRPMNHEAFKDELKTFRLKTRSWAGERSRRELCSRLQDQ
# Procedure, shortened: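 The catalytic subunit was expressed from pET21b and purified. Substrate was 200 µM 3-O-methylfluorescein phosphate in 100 mM Tris-HCl, 40 mM NaCl, 1 mM dithiothreitol, 20% glycerol, pH 8.2, at 37 °C for 20 min. Reactions were stopped with 6 M guanidine-HCl/1 M MES, pH 5.5, and the absorbance increase at 477 nm was read. The control received MeOH.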
# [6] = Inhibition of rabbit skeletal muscle PP1; parameters: species or system Oryctolagus cuniculus; procedure, shortened: as §1
# [7] = molecular target: Dual specificity protein phosphatase 3 (Homo sapiens) (UniProt P51452); experiment: Inhibition of human dual specificity protein phosphatase VHR expressed in Escherichia coli JM109 at 100 ug/mL
# Sequence of Dual specificity protein phosphatase 3 (Homo sapiens) (P51452 whole entry, looked up): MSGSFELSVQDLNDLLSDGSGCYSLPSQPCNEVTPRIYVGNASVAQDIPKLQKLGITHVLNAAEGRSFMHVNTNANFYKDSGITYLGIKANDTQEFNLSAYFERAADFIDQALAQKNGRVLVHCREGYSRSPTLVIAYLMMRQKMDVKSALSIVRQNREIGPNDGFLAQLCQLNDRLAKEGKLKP
Activity [1],inhibition [2] [%],IC50 [3] [nM],inhibition [4] [%],Activity [5],IC50 [6] [nM],Activity [7],Structure (SMILES)
inactive,98.4,1330,97.3,inactive,900,inactive,CC[C@H](C)[C@@H]1NC(=O)[C@H](NC(=O)N[C@@H](CCCNC(=N)N)C(=O)O)CCCCNC(=O)[C@H](Cc2ccccc2)NC(=O)[C@H](CCc2ccc(O)cc2)N(C)C(=O)[C@H](CCc2ccc(O)cc2)NC1=O [OSCILLAMIDE C]
inactive,62.8,,43.3,inactive,,inactive,CSCC[C@@H]1NC(=O)[C@H](NC(=O)N[C@@H](CCCNC(=N)N)C(=O)O)CCCCNC(=O)[C@H](Cc2ccccc2)NC(=O)[C@H](C)N(C)C(=O)[C@H](CCc2ccc(O)cc2)NC1=O ({Arg-CO}-[dK]M[hTyr][NMeA]F; lactam 1-C)
inactive,41.5,,38.1,inactive,,inactive,CC[C@H](C)[C@@H]1NC(=O)[C@H](NC(=O)N[C@@H](CCCNC(=N)N)C(=O)O)CCCCNC(=O)[C@H](Cc2ccccc2)NC(=O)[C@H](C)N(C)C(=O)[C@H](CCc2ccc(O)cc2)NC1=O ({Arg-CO}-[dK]I[hTyr][NMeA]F; lactam 1-C)
inactive,9.6,,11.2,inactive,,inactive,CC[C@@H](C)[C@@H]1NC(=O)[C@H](NC(=O)N[C@@H](Cc2ccc(O)cc2)C(=O)O)CCCCNC(=O)[C@H](Cc2ccccc2)NC(=O)[C@H](C)N(C)C(=O)[C@H](CCc2ccc(O)cc2)NC1=O ({Tyr-CO}-[dK][aIle][hTyr][NMeA]F; lactam 1-C)
